Measurements from ChEMBL document CHEMBL1275561, “In vitro activities of doripenem, a new broad-spectrum carbapenem, against recently collected clinical anaerobic isolates, with emphasis on the Bacteroides fragilis group” (2008).

What was measured:
Assay type in all cases: functional
Parabacteroides merdae [1] = experiment: Antimicrobial activity against Bacteroides merdae assessed as resistant isolates by agar dilution method
Procedure, shortened: (§1)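 CLSI agar dilution on enriched brucella agar (5% lysed defibrinated sheep blood, 1 μg/ml vitamin K1), plates made on test day. Log-phase inocula adjusted to 0.5 McFarland; about 10^5 CFU/spot by Steers replicator. Incubated anaerobically at 37°C for 48 h. MIC was the lowest concentration giving a marked change in growth versus the drug-free control plate. Resistance rates used CLSI anaerobe breakpoints. Controls were B. fragilis ATCC 25285 and B. thetaiotaomicron ATCC 29741.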

Bacteroides ovatus [2] = experiment: Antimicrobial activity against Bacteroides ovatus assessed as resistant isolates by agar dilution method; procedure, shortened: as §1
Phocaeicola vulgatus [3] = experiment: Antimicrobial activity against Bacteroides vulgatus assessed as resistant isolates by agar dilution method; procedure, shortened: as §1
[4] = tested on: Parabacteroides distasonis; experiment: Antimicrobial activity against Bacteroides distasonis assessed as resistant isolates by agar dilution method; procedure, shortened: as §1
Bacteroides nordii [5] = experiment: Antimicrobial activity against Bacteroides nordii by agar dilution method
Procedure, shortened: (§2)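 CLSI agar dilution on enriched brucella agar (5% lysed defibrinated sheep blood, 1 μg/ml vitamin K1), with drug plates made on the test day. Log-phase cells were adjusted to 0.5 McFarland, and about 10^5 CFU/spot was delivered by Steers replicator. Plates were incubated anaerobically at 37°C for 48 h. MIC was the lowest concentration giving a marked growth change versus the control plate. Controls were B. fragilis ATCC 25285 and B. thetaiotaomicron ATCC 29741.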

Peptostreptococcus sp. = experiment: Antimicrobial activity against Peptostreptococcus sp. by agar dilution method
Procedure, shortened: (§3)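 Log-phase isolates were adjusted to 0.5 McFarland, and about 10^5 CFU/spot was delivered by Steers replicator. Plates were incubated anaerobically at 37°C for 48 h. MIC was the lowest concentration giving a marked growth change versus the control plate. Eubacterium lentum ATCC 43055 was the QC strain, with repeats when out of range.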

[6] = tested on: Bacteroides thetaiotaomicron; experiment: Antimicrobial activity against Bacteroides thetaiotaomicron assessed as resistant isolates by agar dilution method; procedure, shortened: as §1
Bacteroides fragilis [7] = experiment: Antimicrobial activity against Bacteroides fragilis assessed as resistant isolates by agar dilution method; procedure, shortened: as §1
Finegoldia magna [8] = experiment: Antimicrobial activity against Finegoldia magna by agar dilution method
Procedure, shortened: (§4)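 Gram-positive anaerobes were tested by CLSI agar dilution on brucella agar enriched with 5% lysed defibrinated sheep blood and 1 μg/ml vitamin K1. Inoculum was log-phase growth at 0.5 McFarland, about 10^5 CFU/spot by replicator. Incubation was anaerobic, 37°C, 48 h. MIC was the lowest concentration with a marked growth change versus the drug-free plate. Eubacterium lentum ATCC 43055 was the control, and tests were repeated if it fell outside the CLSI range.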

Bacteroides uniformis [9] = experiment: Antimicrobial activity against Bacteroides uniformis assessed as resistant isolates by agar dilution method; procedure, shortened: as §1
[10] = tested on: Parabacteroides distasonis; experiment: Antimicrobial activity against Bacteroides distasonis by agar dilution method; procedure, shortened: as §2
Bacteroides fragilis [11] = experiment: Antimicrobial activity against Bacteroides fragilis by agar dilution method; procedure, shortened: as §2
Bacteroides ovatus [12] = experiment: Antimicrobial activity against Bacteroides ovatus by agar dilution method; procedure, shortened: as §2
Clostridium perfringens = experiment: Antimicrobial activity against Clostridium perfringens by agar dilution method
Cutibacterium acnes [13] = experiment: Antimicrobial activity against Propionibacterium acnes by agar dilution method; procedure, shortened: as §3
Clostridioides difficile = experiment: Antimicrobial activity against Clostridium difficile by agar dilution method
Bacteroides nordii [14] = experiment: Antimicrobial activity against Bacteroides nordii assessed as resistant isolates by agar dilution method; procedure, shortened: as §1
[Clostridium] innocuum [15] = Antimicrobial activity against Clostridium innocuum by agar dilution method
Bacteroides eggerthii [16] = experiment: Antimicrobial activity against Bacteroides eggerthii by agar dilution method; procedure, shortened: as §2
Clostridium subterminale = experiment: Antimicrobial activity against Clostridium subterminale by agar dilution method
Parvimonas micra = experiment: Antimicrobial activity against Micromonas micros by agar dilution method; procedure, shortened: as §4
[17] = tested on: Clostridium paraputrificum; experiment: Antimicrobial activity against Clostridium paraputrificum by agar dilution method
[18] = tested on: Bacteroides thetaiotaomicron; experiment: Antimicrobial activity against Bacteroides thetaiotaomicron by agar dilution method; procedure, shortened: as §2
Bacteroides eggerthii [19] = experiment: Antimicrobial activity against Bacteroides eggerthii assessed as resistant isolates by agar dilution method; procedure, shortened: as §1
Finegoldia magna [20] = experiment: Antimicrobial activity against Finegoldia magna assessed as resistant isolates by agar dilution method
Procedure, shortened: (§5)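 Agar dilution following CLSI on brucella agar with 5% lysed defibrinated sheep blood and 1 μg/ml vitamin K1, plates made on test day. Log-phase cells at 0.5 McFarland, about 10^5 CFU/spot by Steers replicator, 48 h anaerobic at 37°C. MIC read as the lowest concentration causing a marked growth change versus control. Resistance counted by CLSI anaerobe breakpoints. Eubacterium lentum ATCC 43055 served as control.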

Propionibacterium [21] = experiment: Antimicrobial activity against Propionibacterium sp. by agar dilution method; procedure, shortened: as §3
Phocaeicola vulgatus [22] = experiment: Antimicrobial activity against Bacteroides vulgatus by agar dilution method; procedure, shortened: as §2
Parabacteroides merdae [23] = experiment: Antimicrobial activity against Bacteroides merdae by agar dilution method; procedure, shortened: as §2
Cutibacterium acnes [24] = experiment: Antimicrobial activity against Propionibacterium acnes assessed as resistant isolates by agar dilution method; procedure, shortened: as §5
Clostridium tertium = experiment: Antimicrobial activity against Clostridium tertium by agar dilution method
Bacteroides caccae [25] = experiment: Antimicrobial activity against Bacteroides caccae assessed as resistant isolates by agar dilution method; procedure, shortened: as §1
Bacteroides caccae [26] = experiment: Antimicrobial activity against Bacteroides caccae by agar dilution method; procedure, shortened: as §2
Propionibacterium [27] = experiment: Antimicrobial activity against Propionibacterium sp. assessed as resistant isolates by agar dilution method; procedure, shortened: as §5
Anaerococcus prevotii = experiment: Antimicrobial activity against Anaerococcus prevotii by agar dilution method; procedure, shortened: as §4
Bacteroides uniformis [28] = experiment: Antimicrobial activity against Bacteroides uniformis by agar dilution method; procedure, shortened: as §2
[29] = tested on: Peptoniphilus asaccharolyticus; experiment: Antimicrobial activity against Peptoniphilus asaccharolyticus assessed as resistant isolates by agar dilution method; conditions: pooled result: one value given for 4 cell lines, strains, targets or settings; procedure, shortened: as §5
[Clostridium] innocuum [30] = Antimicrobial activity against Clostridium innocuum assessed as resistant isolates by agar dilution method; conditions: pooled result: one value given for 4 cell lines, strains, targets or settings
[31] = tested on: Peptoniphilus asaccharolyticus; experiment: Antimicrobial activity against Peptoniphilus asaccharolyticus by agar dilution method; procedure, shortened: as §4

C[C@@H](O)[C@H]1C(=O)N2C(C(=O)O)=C(S[C@@H]3CN[C@H](C(=O)Nc4cccc(C(=O)O)c4)C3)[C@H](C)[C@H]12
8 µg/mL: MIC90 ([Clostridium] innocuum [15]) | MIC90 (Clostridium subterminale) | MIC90 [17] | MIC90 (Clostridium tertium)
0.125 µg/mL: MIC50 (Peptostreptococcus sp.) | MIC50 (Finegoldia magna [8]) | MIC90 (Finegoldia magna [8]) | MIC50 (Parvimonas micra) | MIC50 (Anaerococcus prevotii) | MIC50 [31]
0%: Activity (Parabacteroides merdae [1]) | Activity (Phocaeicola vulgatus [3]) | Activity [4] | Activity [6] | Activity (Bacteroides uniformis [9]) | Activity (Bacteroides nordii [14]) | Activity (Bacteroides eggerthii [19]) | Activity (Finegoldia magna [20]) | Activity (Cutibacterium acnes [24]) | Activity (Bacteroides caccae [25]) | Activity (Propionibacterium [27]) | Activity [29] | Activity ([Clostridium] innocuum [30])
2 µg/mL: MIC90 (Bacteroides nordii [5]) | MIC90 (Bacteroides fragilis [11]) | MIC (Clostridioides difficile) | MIC90 (Bacteroides eggerthii [16]) | MIC50 [18] | MIC90 (Phocaeicola vulgatus [22]) | MIC90 (Parabacteroides merdae [23]) | MIC90 (Bacteroides caccae [26]) | MIC90 (Bacteroides uniformis [28])
0.25 µg/mL: MIC90 (Clostridium perfringens) | MIC90 (Propionibacterium [21])
4 µg/mL: MIC90 [10] | MIC90 (Bacteroides ovatus [12]) | MIC50 ([Clostridium] innocuum [15]) | MIC50 (Clostridium subterminale) | MIC50 [17] | MIC90 [18] | MIC50 (Clostridium tertium)
2%: Activity (Bacteroides fragilis [7])
0.06 µg/mL: MIC (Clostridium perfringens) | MIC50 (Clostridium perfringens) | MIC (Cutibacterium acnes [13]) | MIC50 (Cutibacterium acnes [13]) | MIC90 (Cutibacterium acnes [13]) | MIC (Propionibacterium [21]) | MIC50 (Propionibacterium [21])
0.5 µg/mL: MIC90 (Peptostreptococcus sp.) | MIC50 (Bacteroides fragilis [11]) | MIC90 (Parvimonas micra) | MIC50 (Phocaeicola vulgatus [22]) | MIC50 (Bacteroides caccae [26]) | MIC90 (Anaerococcus prevotii) | MIC50 (Bacteroides uniformis [28]) | MIC90 [31]
1 µg/mL: MIC50 (Bacteroides nordii [5]) | MIC50 [10] | MIC50 (Bacteroides ovatus [12]) | MIC50 (Bacteroides eggerthii [16]) | MIC50 (Parabacteroides merdae [23])
2.9%: Activity (Bacteroides ovatus [2])

CO[C@@]1(NC(=O)Cc2cccs2)C(=O)N2C(C(=O)O)=C(COC(N)=O)CS[C@@H]21 [CEFOXITIN]
1 µg/mL: MIC (Peptostreptococcus sp.) | MIC50 (Peptostreptococcus sp.) | MIC (Finegoldia magna [8]) | MIC50 (Finegoldia magna [8]) | MIC90 (Finegoldia magna [8]) | MIC (Clostridium perfringens) | MIC50 (Clostridium perfringens) | MIC (Cutibacterium acnes [13]) | MIC50 (Cutibacterium acnes [13]) | MIC90 (Cutibacterium acnes [13]) | MIC (Parvimonas micra) | MIC50 (Parvimonas micra) | MIC (Propionibacterium [21]) | MIC50 (Propionibacterium [21]) | MIC90 (Propionibacterium [21]) | MIC (Anaerococcus prevotii) | MIC50 (Anaerococcus prevotii) | MIC [31] | MIC50 [31]
32 µg/mL: MIC90 (Bacteroides nordii [5]) | MIC90 [10] | MIC90 (Bacteroides fragilis [11]) | MIC90 (Bacteroides eggerthii [16]) | MIC50 [18] | MIC90 (Phocaeicola vulgatus [22]) | MIC90 (Parabacteroides merdae [23]) | MIC90 (Bacteroides caccae [26])
8 µg/mL: MIC50 (Phocaeicola vulgatus [22])
6.7%: Activity [4]
16 µg/mL: MIC50 (Bacteroides nordii [5]) | MIC50 [10] | MIC50 (Bacteroides fragilis [11]) | MIC50 (Bacteroides ovatus [12]) | MIC50 (Bacteroides eggerthii [16]) | MIC50 (Parabacteroides merdae [23]) | MIC50 (Bacteroides caccae [26]) | MIC50 (Bacteroides uniformis [28])
3.2%: Activity (Phocaeicola vulgatus [3])
0%: Activity (Parabacteroides merdae [1]) | Activity (Bacteroides nordii [14]) | Activity (Bacteroides eggerthii [19]) | Activity (Finegoldia magna [20]) | Activity (Cutibacterium acnes [24]) | Activity (Propionibacterium [27]) | Activity [29]
55.6%: Activity ([Clostridium] innocuum [30])
128 µg/mL: MIC90 ([Clostridium] innocuum [15])
> 128 µg/mL: MIC90 (Clostridium subterminale) | MIC90 [17] | MIC90 (Clostridium tertium)
4 µg/mL: MIC90 (Peptostreptococcus sp.) | MIC90 (Clostridium perfringens) | MIC90 (Parvimonas micra) | MIC90 (Anaerococcus prevotii) | MIC90 [31]
9.5%: Activity (Bacteroides uniformis [9])
14.3%: Activity (Bacteroides ovatus [2])
64 µg/mL: MIC90 (Bacteroides ovatus [12]) | MIC50 ([Clostridium] innocuum [15]) | MIC50 (Clostridium subterminale) | MIC50 [17] | MIC90 [18] | MIC50 (Clostridium tertium) | MIC90 (Bacteroides uniformis [28])
6.3%: Activity (Bacteroides caccae [25])
3%: Activity (Bacteroides fragilis [7])
10.3%: Activity [6]
> 8 µg/mL: MIC (Clostridioides difficile)
